BindingDB's records for doi:10.1016/j.bmc.2008.04.041 (The University of Tokushima, 2008)

Experiments:
[1] = target: 72 kDa type IV collagenase (Homo sapiens, UniProt P08253); experiment: Inhibition of human bowes melanoma cell MMP2
[2] = target: Matrix metalloproteinase-9 (Bos taurus, UniProt P52176); experiment: Inhibition of bovine arterial endothelial cell MMP9
[3] = target: Epidermal growth factor receptor (Homo sapiens, UniProt P00533); experiment: Inhibition of human A431 cell EGFRK assessed as 32P phosphorylation by scintillation counter
Method in brief: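 Solubilized A431 cell lysate, debris removed, incubated with or without EGF for 30 min at 25 °C. Reaction started with [γ-³²P]ATP, 10 min at 0 °C. After stopping and washing, receptor phosphorylation measured as ³²P by scintillation counting.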

[4] = target: Vascular endothelial growth factor receptor 1 (Homo sapiens, UniProt P17948); experiment: Inhibition of Flt1 expressed in mouse NIH3T3 cells by autoradiography
Vascular endothelial growth factor receptor 1, sequence (P17948 whole entry): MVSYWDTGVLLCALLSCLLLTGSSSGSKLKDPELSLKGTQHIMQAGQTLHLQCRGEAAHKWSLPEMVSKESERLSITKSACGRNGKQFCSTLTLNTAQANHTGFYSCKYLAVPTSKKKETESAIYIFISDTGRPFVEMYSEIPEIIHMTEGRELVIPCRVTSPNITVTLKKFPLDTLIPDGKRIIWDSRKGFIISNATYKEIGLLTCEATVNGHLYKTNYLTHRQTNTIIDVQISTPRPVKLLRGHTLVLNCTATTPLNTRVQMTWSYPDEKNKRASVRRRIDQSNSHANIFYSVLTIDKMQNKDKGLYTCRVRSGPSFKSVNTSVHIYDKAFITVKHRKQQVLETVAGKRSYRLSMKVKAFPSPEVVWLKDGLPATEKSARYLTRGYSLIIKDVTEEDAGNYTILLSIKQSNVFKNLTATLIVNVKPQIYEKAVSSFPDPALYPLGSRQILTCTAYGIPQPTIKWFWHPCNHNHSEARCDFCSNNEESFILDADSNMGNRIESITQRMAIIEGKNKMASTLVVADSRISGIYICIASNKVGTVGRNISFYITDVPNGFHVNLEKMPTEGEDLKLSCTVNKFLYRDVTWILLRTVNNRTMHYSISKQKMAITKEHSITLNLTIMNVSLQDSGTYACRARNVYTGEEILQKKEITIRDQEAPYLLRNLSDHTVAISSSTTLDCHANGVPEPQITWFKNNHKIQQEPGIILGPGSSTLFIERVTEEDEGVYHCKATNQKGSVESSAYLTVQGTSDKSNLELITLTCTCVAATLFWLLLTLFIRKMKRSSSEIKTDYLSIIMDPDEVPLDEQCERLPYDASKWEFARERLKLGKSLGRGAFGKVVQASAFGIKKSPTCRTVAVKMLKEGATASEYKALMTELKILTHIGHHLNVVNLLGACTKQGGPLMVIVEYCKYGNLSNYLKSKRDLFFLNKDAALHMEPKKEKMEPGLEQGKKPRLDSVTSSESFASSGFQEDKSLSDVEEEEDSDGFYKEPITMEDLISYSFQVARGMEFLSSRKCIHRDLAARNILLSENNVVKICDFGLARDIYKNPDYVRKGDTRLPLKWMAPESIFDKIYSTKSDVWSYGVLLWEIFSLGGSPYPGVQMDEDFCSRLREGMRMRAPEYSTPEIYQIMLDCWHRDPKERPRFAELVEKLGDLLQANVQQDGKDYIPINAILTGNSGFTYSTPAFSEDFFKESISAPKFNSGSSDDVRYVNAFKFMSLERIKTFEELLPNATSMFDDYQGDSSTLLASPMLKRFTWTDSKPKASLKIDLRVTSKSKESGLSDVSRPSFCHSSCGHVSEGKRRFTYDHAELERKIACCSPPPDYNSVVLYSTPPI

Matrix metalloproteinase-9, sequence (P52176 whole entry): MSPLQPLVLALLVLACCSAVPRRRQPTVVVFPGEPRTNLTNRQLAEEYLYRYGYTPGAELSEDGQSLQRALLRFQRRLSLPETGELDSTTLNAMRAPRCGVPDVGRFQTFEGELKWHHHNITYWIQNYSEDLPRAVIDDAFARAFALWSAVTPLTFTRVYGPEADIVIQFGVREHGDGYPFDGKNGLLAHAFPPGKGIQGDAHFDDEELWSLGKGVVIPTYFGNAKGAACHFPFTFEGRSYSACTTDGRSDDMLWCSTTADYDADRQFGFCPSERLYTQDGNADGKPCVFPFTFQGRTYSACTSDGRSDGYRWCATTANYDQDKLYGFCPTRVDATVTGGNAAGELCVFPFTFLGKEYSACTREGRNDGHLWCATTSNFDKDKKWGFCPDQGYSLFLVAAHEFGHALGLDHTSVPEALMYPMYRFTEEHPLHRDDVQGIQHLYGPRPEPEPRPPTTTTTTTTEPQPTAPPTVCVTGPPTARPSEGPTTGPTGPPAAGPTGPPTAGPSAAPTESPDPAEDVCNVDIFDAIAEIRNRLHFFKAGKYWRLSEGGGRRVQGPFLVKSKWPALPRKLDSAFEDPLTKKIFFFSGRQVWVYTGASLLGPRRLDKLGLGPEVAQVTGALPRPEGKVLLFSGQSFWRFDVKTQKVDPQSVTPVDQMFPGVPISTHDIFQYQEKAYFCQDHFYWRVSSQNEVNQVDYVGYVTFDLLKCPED
72 kDa type IV collagenase, sequence (P08253 whole entry): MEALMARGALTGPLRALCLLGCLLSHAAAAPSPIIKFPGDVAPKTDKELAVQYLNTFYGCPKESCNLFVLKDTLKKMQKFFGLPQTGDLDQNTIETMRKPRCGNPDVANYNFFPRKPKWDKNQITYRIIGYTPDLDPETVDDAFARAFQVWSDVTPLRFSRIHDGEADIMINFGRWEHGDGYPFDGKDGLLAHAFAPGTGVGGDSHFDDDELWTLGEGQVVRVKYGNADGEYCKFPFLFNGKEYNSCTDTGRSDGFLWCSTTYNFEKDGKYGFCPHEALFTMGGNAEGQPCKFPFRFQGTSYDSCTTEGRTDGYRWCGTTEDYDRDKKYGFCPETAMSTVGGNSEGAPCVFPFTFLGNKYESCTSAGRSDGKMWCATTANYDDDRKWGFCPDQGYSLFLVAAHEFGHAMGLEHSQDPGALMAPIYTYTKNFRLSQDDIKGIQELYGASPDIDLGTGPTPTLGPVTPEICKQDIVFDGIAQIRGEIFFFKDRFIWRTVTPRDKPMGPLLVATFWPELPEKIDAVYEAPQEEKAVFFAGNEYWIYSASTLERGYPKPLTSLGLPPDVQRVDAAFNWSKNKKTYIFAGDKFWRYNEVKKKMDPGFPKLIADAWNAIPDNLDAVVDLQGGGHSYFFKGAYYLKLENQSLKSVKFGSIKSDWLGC
Epidermal growth factor receptor, sequence (P00533 whole entry): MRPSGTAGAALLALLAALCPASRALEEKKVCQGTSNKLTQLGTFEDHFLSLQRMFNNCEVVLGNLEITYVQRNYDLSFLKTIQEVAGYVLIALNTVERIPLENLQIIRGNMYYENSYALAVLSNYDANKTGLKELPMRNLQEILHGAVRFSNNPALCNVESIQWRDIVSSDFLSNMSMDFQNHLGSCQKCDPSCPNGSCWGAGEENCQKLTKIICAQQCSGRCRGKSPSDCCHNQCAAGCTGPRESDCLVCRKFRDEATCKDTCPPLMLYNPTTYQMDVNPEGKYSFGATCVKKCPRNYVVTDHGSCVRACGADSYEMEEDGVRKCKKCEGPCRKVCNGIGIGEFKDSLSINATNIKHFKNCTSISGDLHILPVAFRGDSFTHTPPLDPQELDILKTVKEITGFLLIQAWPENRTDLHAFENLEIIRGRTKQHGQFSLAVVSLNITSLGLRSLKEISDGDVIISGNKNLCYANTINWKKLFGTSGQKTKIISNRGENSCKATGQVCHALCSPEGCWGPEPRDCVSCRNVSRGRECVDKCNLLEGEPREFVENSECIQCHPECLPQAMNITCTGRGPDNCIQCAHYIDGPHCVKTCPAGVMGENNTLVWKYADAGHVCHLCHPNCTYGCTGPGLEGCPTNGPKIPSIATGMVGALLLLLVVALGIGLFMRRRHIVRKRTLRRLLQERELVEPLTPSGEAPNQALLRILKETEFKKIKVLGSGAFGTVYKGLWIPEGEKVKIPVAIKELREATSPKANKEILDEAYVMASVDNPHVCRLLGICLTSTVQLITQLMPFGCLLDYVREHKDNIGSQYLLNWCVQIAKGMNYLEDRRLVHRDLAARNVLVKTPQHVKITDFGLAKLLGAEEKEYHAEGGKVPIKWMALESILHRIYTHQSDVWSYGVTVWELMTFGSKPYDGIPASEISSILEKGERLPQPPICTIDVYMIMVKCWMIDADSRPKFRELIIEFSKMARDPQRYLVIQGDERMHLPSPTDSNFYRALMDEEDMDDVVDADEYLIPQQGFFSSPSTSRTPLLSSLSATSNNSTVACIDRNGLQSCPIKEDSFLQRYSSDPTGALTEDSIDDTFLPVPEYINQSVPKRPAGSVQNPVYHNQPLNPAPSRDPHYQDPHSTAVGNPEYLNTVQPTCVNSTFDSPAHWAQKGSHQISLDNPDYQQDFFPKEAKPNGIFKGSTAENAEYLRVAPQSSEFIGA

Compound | IC50 [1] [µM] | IC50 [2] [µM] | IC50 [3] [µM] | IC50 [4] [µM]
COC[C@@H](Cn1ccnc1[N+](=O)[O-])OC(=O)c1ccc(NC(=O)C(F)(F)F)cc1 [TX-2045] | > 240 | > 240 | – | –
COC[C@H](Cn1ccnc1[N+](=O)[O-])OC(=O)c1ccc(NC=C2C(=O)C=CC2=O)cc1 [TX-2044] | – | – | 23 | –
COC[C@@H](Cn1ccnc1[N+](=O)[O-])OC(=O)c1ccc(NC=C2C(=O)C=CC2=O)cc1 | 24 | 53 | – | 23.4
CC(C)(C)c1ccc(OC[C@@H](Cn2ccnc2[N+](=O)[O-])OC(=O)c2ccc(NC=C3C(=O)C=CC3=O)cc2)cc1 [TX-2036] | – | 67 | 1.8 | 18.4
COC[C@H](Cn1ccnc1[N+](=O)[O-])OC(=O)c1ccc(NC(=O)C(F)(F)F)cc1 [TX-2046] | > 240 | > 240 | – | –
CC(C)(C)c1ccc(OC[C@H](Cn2ccnc2[N+](=O)[O-])OC(=O)c2ccc(NC=C3C(=O)C=CC3=O)cc2)cc1 [TX-2037] | 183 | 103 | 18.4 | 184
